The values that follow come from paper PMC9827907 (Chemmedchem, 2022).

Read-outs that look alike come from different tables or passages of the source.

One data set relates to P. falciparum 7G8. As to the kind of experiment: 72-hour [3H]hypoxanthine incorporation assay, field adapted strain 7G8. The format is cell-based. Conditions: Plasmodium falciparum, 7G8, read-out: IC50, 7G8. A digest of the protocol:
(§1)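 Intraerythrocytic asexual-stage activity was measured against field-adapted drug-resistant P. falciparum strains. The drug-sensitive NF54 strain served as the wild-type reference, and fold shift was taken relative to NF54. Chloroquine and artesunate were run as control drugs.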

The next data set concerns P. falciparum Cam3.I. As to the kind of experiment: 72-hour [3H]hypoxanthine incorporation assay, field adapted strain Cam3.I. Format: cell-based. Conditions: Plasmodium falciparum, read-out: IC50, Cam3.I. In outline:
as §1

Another data set relates to P. falciparum Dd2. As to the kind of experiment: 72-hour [3H]hypoxanthine incorporation assay, field adapted strain Dd2. The settings on record: Plasmodium falciparum, DD2, read-out: IC50, Dd2. The format is cell-based. In outline:
as §1

For a further data set, the system named is P. falciparum TM90 C2b. As to the kind of experiment: 72-hour [3H]hypoxanthine incorporation assay, field adapted strain TM90 C2b. Format: cell-based. The settings on record: Plasmodium falciparum, TM90, read-out: IC50, TM90 C2b. A digest of the protocol:
as §1

For the next data set, the system named is P. falciparum K1. As to the kind of experiment: 72-hour [3H]hypoxanthine incorporation assay, field adapted strain K1. The format is cell-based. Conditions: Plasmodium falciparum, K1, read-out: IC50, K1. A digest of the protocol:
as §1

The test system of a further data set is P. falciparum 3D7. As to the kind of experiment: In vitro P. falciparum viability assay, 3D7 strain, 72-hour SYBR green. Format: cell-based, Plasmodium falciparum. The settings on record: for IC50: Plasmodium falciparum, 3D7, 72 h, read-out: 3D7 IC50. In outline: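 Asexual blood-stage growth inhibition was measured on the 3D7 strain with 72 h exposure to test compound. IC50 values are geometric mean ± SEM of at least two independent experiments.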

Data set [1] in a line: Metabolic stability study using human liver microsomes. Format: in vitro ADME. Conditions: pooled human liver microsomes. (In general: Liver microsomes are a subcellular fraction often used to study metabolism.)
In data set [2] the test system is P. falciparum Dd2 (PfeEF2). As to the kind of experiment: In vitro intraerythrocytic antimalarial activity, lab adapted strain Dd2. Format: cell-based. Conditions: Plasmodium falciparum, DD2, read-out: IC50, Dd2 (PfeEF2). A digest of the protocol: (§2)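 Intraerythrocytic asexual-stage activity was measured against laboratory resistant lines, with resistance mutations introduced into a Dd2 wild-type background. Fold shift was taken relative to Dd2 wild type. Strain-matched reference inhibitors were tested on Dd2 wild type and on the mutant lines. Values are means of at least two independent experiments.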

The subject of data set [3] is P. falciparum clone G12 (PfeEF2 L507S). As to the kind of experiment: 72 hour concentration-response assay, MMV692140-selected clone G12. The format is cell-based, Plasmodium falciparum. Conditions: vs parental Dd2-B2, Figure 3. In outline:
(§3)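 Drug-selected P. falciparum clones carry PfeEF2 point mutations in the chloroquine-resistant Dd2-B2 background and are compared with the parental Dd2-B2 clone. […] Each clone was tested against parent by unpaired t test with Welch's correction.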

The test system of data set [4] is P. falciparum clone D3 (PfeEF2 F770L). As to the kind of experiment: 72 hour concentration-response assay, MMV692140-selected clone D3. The settings on record: IC50 vs Dd2-B2 parent. Format: cell-based, Plasmodium falciparum. In outline: as §3
Data set [5] deals with P. falciparum clone F8 (PfeEF2 L775F). As to the kind of experiment: 72 hour concentration-response assay, M5717-selected clone F8. The format is cell-based, Plasmodium falciparum. In outline:
as §3

The test system of a further data set is P. falciparum Dd2 (wt). As to the kind of experiment: In vitro intraerythrocytic antimalarial activity, Dd2. The format is cell-based, Plasmodium falciparum.
Data set [6] relates to P. falciparum clone D6 (PfeEF2 Y186N). As to the kind of experiment: 72 hour concentration-response assay, M5717-selected clone D6. Format: cell-based, Plasmodium falciparum. In outline:
as §3

Data set [7] relates to P. falciparum clone E5 (PfeEF2 E134D). As to the kind of experiment: 72 hour concentration-response assay, M5717-selected clone E5. The format is cell-based, Plasmodium falciparum. A digest of the protocol:
as §3

The test system of data set [8] is P. falciparum clone A3 (PfeEF2 Y719C). As to the kind of experiment: 72 hour concentration-response assay, MMV692140-selected clone A3. The format is cell-based, Plasmodium falciparum. Conditions: vs parental Dd2-B2, Figure 3. In outline:
as §3

Data set [9] deals with P. falciparum Dd2 (Pfdhodh). As to the kind of experiment: In vitro intraerythrocytic antimalarial activity, lab adapted strain Dd2. The format is cell-based, Plasmodium falciparum. In outline: as §2
The subject of data set [10] is P. falciparum Dd2 (Pfcytb). The description is as above. The format is cell-based, Plasmodium falciparum. A digest of the protocol:
as §2

Data set [11] relates to P. falciparum Dd2 (Pfpi4k). Described as above. The format is cell-based, Plasmodium falciparum. In outline:
as §2

Setting [12] is: Plasmodium falciparum, DD2, read-out: IC50, Dd2 (wt).

Usually IC50 stands for the midpoint of a concentration-inhibition curve. Take `C[C@H]1[C@H](OC(=O)CCC(=O)O)O[C@@H]2O[C@@]3(C)CC[C@H]4[C@H](C)CC[C@@H]1[C@@]24OO3` [Artesunate]: the IC50 was found to be 2 nM with P. falciparum 7G8; 11 nM in the data set with P. falciparum Cam3.I; 6 nM in the data set on P. falciparum Dd2; 5 nM with P. falciparum TM90 C2b; 2 nM with P. falciparum K1.

Regarding `CCN(CC)CCCC(C)Nc1ccnc2cc(Cl)ccc12` (centres unmarked) [Chloroquine], the IC50 turned out to be 80 nM in the data set with P. falciparum 7G8; 180 nM in the data set on P. falciparum Cam3.I; 160 nM in the data set on P. falciparum Dd2; 140 nM in the data set with P. falciparum TM90 C2b; 200 nM with P. falciparum K1.

One may read the microsomal CLint as the rate of metabolic loss divided by the concentration. The low end stands for greater metabolic stability, the high end for faster metabolism. As for `COc1ccc(-n2nnnc2N2CCC(C(=O)N3CCCc4ccccc43)CC2)cc1` [Compound 7, (3,4-Dihydroquinolin-1(2H)-yl)(1-(1-(4-methoxyphenyl)-1H-tetrazol-5-yl)piperidin-4-yl)methanone], the IC50 with P. falciparum 3D7 stood at 900 ± 140 nM. In data set [1], this molecule registered a microsomal CLint at 1 µM of 521 µL/min/mg.

As for `Cc1ccccc1-n1nnnc1N1CCC(C(=O)N2CCCc3ccccc32)CC1` [Compound 8, (3,4-Dihydroquinolin-1(2H)-yl)(1-(1-(o-tolyl)-1H-tetrazol-5-yl)piperidin-4-yl)methanone], the IC50 with P. falciparum 3D7 stood at 1400 ± 20 nM.

On to `O=C(C1CCN(c2nnnn2-c2ccc(OC(F)(F)F)cc2)CC1)N1CCCc2ccccc21` [Compound 9], for which the IC50 with P. falciparum 3D7 stood at 5500 ± 860 nM.

As for `O=C(C1CCN(c2nnnn2-c2ccccc2)CC1)N1CCCc2c(Cl)cccc21` [Compound 17, (5-Chloro-3,4-dihydroquinolin-1(2H)-yl)(1-(1-phenyl-1H-tetrazol-5-yl)piperidin-4-yl)methanone], the IC50 in the data set with P. falciparum 3D7 came out at 600 ± 90 nM.

On to `O=C(C1CCN(c2nnnn2-c2ccccc2)CC1)N1CCCc2cc(Cl)ccc21` [Compound 20, (6-Chloro-3,4-dihydroquinolin-1(2H)-yl)(1-(1-phenyl-1H-tetrazol-5-yl)piperidin-4-yl)methanone], for which the IC50 in the data set with P. falciparum 3D7 is more than 25000 nM.

Turning to `N#Cc1ccc2c(c1)N(C(=O)C1CCN(c3nnnn3-c3ccccc3)CC1)CCC2` [Compound 22], the IC50 in the data set on P. falciparum 3D7 is more than 25000 nM.

On to `O=C(C1CCN(c2nnnn2-c2ccccc2)CC1)N1CCCc2ccc(Cl)cc21` [Compound 23, (7-Chloro-3,4-dihydroquinolin-1(2H)-yl)(1-(1-phenyl-1H-tetrazol-5-yl)piperidin-4-yl)methanone], for which the IC50 with P. falciparum 3D7 is more than 25000 nM.

With `O=C(C1CCN(c2nnnn2-c2ccccc2)CC1)N1CCCc2ncccc21` [Compound 24, (3,4-Dihydro-1,5-naphthyridin-1(2H)-yl)(1-(1-phenyl-1H-tetrazol-5-yl)piperidin-4-yl)methanone], in the data set on P. falciparum 3D7, the IC50 was found to be 10200 ± 750 nM.

Turning to `O=C(C1CCN(c2nnnn2-c2ccccc2)CC1)N1CCCc2cnccc21` [Compound 25, (3,4-Dihydro-1,6-naphthyridin-1(2H)-yl)(1-(1-phenyl-1H-tetrazol-5-yl)piperidin-4-yl)methanone], the IC50 with P. falciparum 3D7 is 10800 ± 650 nM.

With `CC(C)n1nnnc1N1CCC(C(=O)N2CCCc3ccccc32)CC1` [Compound 27, (3,4-Dihydroquinolin-1(2H)-yl)(1-(1-isopropyl-1H-tetrazol-5-yl)piperidin-4-yl)methanone], the IC50 in the data set with P. falciparum 3D7 was determined as 5600 ± 920 nM. Also, the microsomal CLint at 1 µM in data set [1] was determined as 135 µL/min/mg.

Turning to `O=C(C1CCN(c2nnnn2C2CCCC2)CC1)N1CCCc2ccccc21` [Compound 28, (1-(1-cyclopentyl-1H-tetrazol-5-yl)piperidin-4-yl)(3,4-dihydroquinolin-1(2H)-yl)methanone], the IC50 in the data set with P. falciparum 3D7 is 3300 ± 480 nM. Moreover, the microsomal CLint at 1 µM in data set [1] was more than 400 µL/min/mg.

Turning to `O=C(C1CCN(c2nnnn2C2CCCCC2)CC1)N1CCCc2ccccc21` [Compound 29], the IC50 in the data set on P. falciparum 3D7 came to 3500 ± 20 nM. Further, the microsomal CLint at 1 µM in data set [1] was more than 400 µL/min/mg.

For `O=C(C1CCN(c2nnnn2-c2ccc(F)cc2)CC1)N1CCOc2ccccc21` [Compound 30], in the data set on P. falciparum 3D7, the IC50 turned out to be 8900 ± 1400 nM. This molecule had a microsomal CLint at 1 µM in [1] of 83 µL/min/mg.

`COc1ccc(-n2nnnc2N2CCC(C(=O)N3CCCc4c(Cl)cccc43)CC2)cc1` [Compound 31]: the IC50 with P. falciparum 3D7 was 700 ± 100 nM. Further, the microsomal CLint at 1 µM in data set [1] was more than 400 µL/min/mg.

As for `COc1ccc(-n2nnnc2N2CCC(C(=O)N3CCOc4c(Cl)cccc43)CC2)cc1` [Compound 32], the IC50 in the data set with P. falciparum 3D7 came out at 3600 ± 1200 nM. Besides, in data set [1], the microsomal CLint at 1 µM turned out to be 78 µL/min/mg.

For `O=C(C1CCN(c2nnnn2-c2ccc(N3CCCC3)cc2)CC1)N1CCCc2c(Cl)cccc21` [Compound 33], the IC50 in the data set with P. falciparum 3D7 turned out to be 110 ± 10 nM. Also, the microsomal CLint at 1 µM in data set [1] was more than 400 µL/min/mg.

Regarding `O=C(C1CCN(c2nnnn2-c2ccc(N3CCCC3)cc2)CC1)N1CCOc2c(Cl)cccc21` [Compound 34], in the data set with P. falciparum 3D7, the IC50 came to 1600 ± 81 nM. The microsomal CLint at 1 µM in data set [1] was 296 µL/min/mg.

Consider `O=C(C1CCN(c2nnnn2-c2ccc(N3CCCC3)cc2)CC1)N1CCCc2c(F)cccc21` [Compound 36, (5-fluoro-3,4-dihydroquinolin-1(2H)-yl)(1-(1-(4-(pyrrolidin-1-yl)phenyl)-1H-tetrazol-5-yl)piperidin-4-yl)methanone], for which the IC50 in the data set on P. falciparum 3D7 is 66 ± 8 nM. For the same molecule, the “improvement of antimalarial asexual blood stage in vitro potency” value with P. falciparum 3D7 (relative to hit compound 2, 72-hour 3D7 assay) is 30 fold. Besides, the microsomal CLint at 1 µM in [1] was more than 400 µL/min/mg.

Take `O=C(NCCN1CCCC1)c1cc(-c2ccc(CN3CCOCC3)cc2)nc2ccc(F)cc12` [Compound M5717]: the IC50 amounted to 3100 nM in [2]; 660 nM in data set [5] (Plasmodium falciparum, 72 h, read-out: IC50, clone F8); 2 nM in the data set on P. falciparum Dd2 (wt) (setting [12]); 3100 nM in [6] (Plasmodium falciparum, D6, 72 h, read-out: IC50, clone D6); 5.8 nM in data set [7] (Plasmodium falciparum, 72 h, read-out: IC50, clone E5). Besides, the “Cross resistance of compound 2-selected clone G12” value in [3] is reported as “not cross‐resistant”. The “Fold shift, clone D3” value in [4] is listed as 1.6 fold. For the same molecule, the “Fold shift, clone F8” value in data set [5] (IC50 vs Dd2-B2 parent) is 3100x fold. The “Fold shift, clone D6” value in [6] (IC50 vs Dd2-B2 parent) came to 14700x fold. Also, the “Fold shift, clone E5” value in [7] (IC50 vs Dd2-B2 parent) is 27x fold. Further, the “Cross resistance of compound 2-selected clone A3” value in data set [8] was “not cross‐resistant”.

`Cc1cc(Nc2ccc(S(F)(F)(F)(F)F)cc2)n2nc(C(C)(F)F)nc2n1` [DSM265]: the IC50 in [9] (Plasmodium falciparum, DD2, read-out: IC50, Dd2 (Pfdhodh)) stood at 143 nM; in the data set with P. falciparum Dd2 (wt) (setting [12]) it was 8 nM. For the same molecule, in [9] (vs Dd2 (wt)), the “fold shift, Dd2 (Pfdhodh)” value was 18 fold.

With `COc1cc2[nH]c(C)c(-c3ccc(Oc4ccc(OC(F)(F)F)cc4)cc3)c(=O)c2cc1Cl` [ELQ300], the IC50 in [10] (read-out: IC50, Dd2 (Pfcytb), reference compound) came out at 254 nM; in the data set on P. falciparum Dd2 (wt) (read-out: IC50, Dd2 (wt), reference compounds), 19 nM. For the same molecule, in data set [10] (vs Dd2 (wt)), the “fold shift, Dd2 (Pfcytb)” value is 13 fold.

Consider `CS(=O)(=O)c1ccc(-c2cnc(N)c(-c3ccc(C(F)(F)F)nc3)c2)cc1` [MMV390048], for which the IC50 with P. falciparum Dd2 (wt) (setting [12]) worked out at 21.2 nM; in data set [11] (Plasmodium falciparum, DD2, read-out: IC50, Dd2 (Pfpi4k)), 102 nM. Further, the “fold shift, Dd2 (Pfpi4k)” value in data set [11] (vs Dd2 (wt)) came out at 4.8 fold.
